The values below come from ChEMBL document CHEMBL6134900 (J Med Chem, 2025).

Usually AUC stands for the area under the concentration-time curve, a measure of exposure. Read a low AUC as low exposure.

Data set [1] is described as follows: Drug concentration in CRBN I391V mutant mouse plasma at 10 mg/kg, po administered once daily for 3 days and measured at 24 hrs post last dose. The class given is ADME, organism-based. As to conditions: time 3 day. A digest of the protocol: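 Oral dosing once daily for 3 days: 5–80 mg/kg in C57BL/6 mice, 10–80 mg/kg in CrbnI391V mice. Euthanized 24 h after last dose. Plasma drug level measured. Spleen SMARCA2 by Western blot against actin loading control, relative to vehicle.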

Data set [2] is described as follows: Toxicity in immunocompromised mouse xenografted with human NCI-H1568 cells assessed as change in body weight at 80 mg/kg, administered once daily for 21 days. The class given is organism-based. The settings on record: in vivo, 504 h, time 21 day. For orientation: A xenograft is tissue or cells of one species grown in another, often human tumour cells in immunodeficient mice.

Data set [3] in a line: Drug metabolism in mouse liver microsomes assessed as Mono-oxygenation mediated M2 metabolite formation at 10 uM incubated for 60 mins by LC-UV-HRMS analysis. The format is ADME, Microsome. The settings on record: 1 h. Summed up:
(§1)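 Compound at 10 μM incubated with mouse liver microsomes at 37 °C for 60 min. Metabolites detected by LC-UV-HRMS, structures proposed from MS and MS2 data, and each metabolite given as a percentage.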

Data set [4] is described as follows: In vivo PROTAC activity at CRBN/SMARCA2 in female athymic nude mouse xenografted with human NCI-H1568 cells harboring SMARCA4 mutant assessed as SMARCA2 degradation at 40 mg/kg, po administered once daily via gavage for 13 days by Western blotting analysis relative to control. The class given is functional. The settings on record: time 13 day. Summed up: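 H1568 cells (2 × 10^6, PBS/Matrigel 1:1) implanted subcutaneously in the flank of female nude mice aged 6–8 weeks. Randomised at about 60 mm3 tumour volume. 40 mg/kg or vehicle given by oral gavage once daily for 13 days in 0.5% methylcellulose/Tween-80, sonicated. Tumours collected 24 h after dosing. SMARCA2 measured by Western blot against β-actin, relative to vehicle.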

Data set [5] deals with T1, Protein cereblon/SWI/SNF-related matrix-associated actin-dependent regulator of chromatin subfamily A member 2 (Homo sapiens, UniProt P51531+Q96SW2). Briefly: PROTAC activity at CRBN/SMARCA2 in CRBN knockout human H322 cells harboring SMARCA4 mutant assessed as induction of SMARCA2 degradation at 1 uM by immunoblot analysis. The format is cell-based. (In general: Immunoblotting shows a protein as a band on a membrane.)

Data set [6] has as its target T1, Protein cereblon/SWI/SNF-related matrix-associated actin-dependent regulator of chromatin subfamily A member 2. Briefly: PROTAC activity at CRBN/SMARCA2 in human H322 cells harboring SMARCA4 mutant assessed as induction of SMARCA2 degradation at 1 uM in presence of Gen-1 by immunoblot analysis. The format is cell-based.
The test system of the next data set is NCI-H2030. The data set is described as follows: Synergistic antitumor activity against human NCI-H2030 cells harboring KRAS G12C mutant/SMARCA4 mutant assessed as inhibition of colony formation incubated for 8 days in presence of sotorasib by clonogenic growth assay. As to conditions: time 8.0 day. The class given is functional, cell-based. Summed up:
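H2030 clonogenic assay over 8 days with 2-fold dilutions of sotorasib, test agent, or both. Crystal violet staining, total colony area normalized. Synergy scored as Bliss/Lowe consensus, >10 taken as synergy.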

Data set [7] in a line: In vivo PROTAC activity at CRBN/SMARCA2 in female athymic nude mouse xenografted with human NCI-H2030 cells harboring SMARCA4 mutant assessed as SMARCA2 degradation at 5 mg/kg, po administered once daily via gavage for 17 days by Western blotting analysis relative to control. The format is functional. The settings on record: time 17 day. Summed up:
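H2030 cells (10 × 10^6, PBS/Matrigel 1:1) implanted subcutaneously in the flank of female nude mice. Randomised below 200 mm3. 5 mg/kg or vehicle given by oral gavage once daily for 17 days in 10% DMSO/40% PEG300/1% Tween-80/49% saline. Tumours collected 24 h after dosing. SMARCA2 measured by Western blot against β-actin, relative to vehicle.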

The nature of data set [8]: AUC (0 to infinity) in male CD-1 (ICR) mouse at 25 mg/kg, po measured up to 24 hrs by LC-MS/MS analysis. The class given is ADME, organism-based. The settings on record: in vivo. Summed up:
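Single 25 mg/kg dose. IP vehicle was 5% DMSO/5% solutol/90% water at 1.25 mg/mL, final pH 4.39, clear solution. Oral vehicle was 0.5% methylcellulose/0.2% Tween 80 in water, opaque suspension. Plasma sampled at 0.25, 0.5, 1, 2, 4, 8 and 24 h. Plasma protein-precipitated with internal standard in acetonitrile, then LC-MS/MS. n = 3 mice per time point, mean.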

The nature of data set [9]: Drug metabolism in mouse liver microsomes assessed as hydrolysis mediated M3 metabolite formation at 10 uM incubated for 60 mins by LC-UV-HRMS analysis. The format is ADME, Microsome. As to conditions: 1 h. Summed up: as §1
(Liver microsomes are vesicles of endoplasmic reticulum, rich in cytochrome P450 enzymes.)

The target in data set [10] is T1, Protein cereblon/SWI/SNF-related matrix-associated actin-dependent regulator of chromatin subfamily A member 2. Briefly: PROTAC activity at CRBN/SMARCA2 in human H322 cells harboring SMARCA4 mutant assessed as induction of SMARCA2 degradation at 0.1 uM in presence of bortezomib by immunoblot analysis. The format is cell-based.
Data set [11] has the same target. The data set is described as follows: PROTAC activity at CRBN/SMARCA2 in human H322 cells harboring SMARCA4 mutant assessed as induction of SMARCA2 degradation at 0.1 uM in presence of Gen-1 by immunoblot analysis. The class given is cell-based.

Active and inactive are the calls of the source. No cut-off for these calls is given here.

The molecule `Nc1nnc(-c2ccccc2O)cc1N1CCN(Cc2ccc(N3CCC(CN4CCN(c5ccc6c(c5)C(=O)N(C5CCC(=O)NC5=O)C6=O)CC4)CC3)c(F)c2)CC1` (configuration not stated) came in with a concentration at 72 h in data set [1] of 1000 nM. The Activity entry in [2] is listed as “Non-toxic”; in data set [4] it was 50%. Further, the Drug metabolism entry in [3] was “metabolite_detected”. In addition, the outcome in [5] and in data set [6] was inactive.

As for `Nc1nnc(-c2ccccc2O)cc1N1CCN(Cc2ccc(N3CCN(CCOc4cccc5c4C(=O)N(C4CCC(=O)NC4=O)C5=O)CC3)c(F)c2)CC1` (configuration not stated), the outcome in the data set with NCI-H2030 was Active. For the same molecule, the Activity in [7] is given as 40%. The AUC in data set [8] was found to be 5122 ng·h/mL. Also, the Drug metabolism entry in data set [9] was “metabolite_detected”. Moreover, the result in data set [10] and in data set [11] was inactive.
